In publication PMC4168784 (ACS Chemical Biology, 2014):
Like-named read-outs stand apart in the source and are kept apart here. Square brackets hold non-standard residues; d marks the D form. Peptide text beside a SMILES is read from it. Orn(N5-OH,N5-Ac) = CC(=O)N(O)CCC[C@H](N)C(=O)O

Experiments:
[1] = test system: DFO:YxeB-L142-6×His complex; assay: Iron exchange experiment in vitro analysed by RP-HPLC; assay type: biochemical, Bacillus cereus; settings: for metal exchange rate (FO formed): 0.2 nmol/mL added; for FO bound to YxeB (iron transferred to DFO): 0.2 nmol/mL metal–substrate added to YxeB:DFO, 40 min incubation
YxeB-S142-6×His [2] = target: T1, YxeB-S142-6×His (Bacillus cereus, UniProt Q81IK3, L142S); settings: calculated previously; cited from earlier work
T1 sequence (Q81IK3 19-306 L142S): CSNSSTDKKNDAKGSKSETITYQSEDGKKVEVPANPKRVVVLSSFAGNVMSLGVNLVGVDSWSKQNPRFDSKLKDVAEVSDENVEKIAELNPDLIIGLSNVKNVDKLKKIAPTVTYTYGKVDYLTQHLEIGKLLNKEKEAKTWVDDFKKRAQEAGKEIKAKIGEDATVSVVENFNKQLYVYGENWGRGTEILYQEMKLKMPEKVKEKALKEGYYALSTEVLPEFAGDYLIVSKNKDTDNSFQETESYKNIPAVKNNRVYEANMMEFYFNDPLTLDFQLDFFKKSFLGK

[3] = cited from earlier work
TC137 strain [4] = assay: Growth assay in iron-limited minimum medium; assay type: cell-based, Bacillus cereus; settings: 10 or 100 nM siderophore in iron-limited minimum medium
TC137 strain [5] = assay: Disc diffusion assay; assay type: cell-based, Bacillus cereus; settings: 10 nmol infused in the disc (supplement: 10 pmol)
In short: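 Sterile filter discs were loaded with 10 nmol siderophore; 6 μL DMSO served as the negative control. Growth was scored around each disc.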

YxeB-L142-6×His [6] = target: T2, YxeB-L142-6×His (Bacillus cereus, UniProt Q81IK3); assay: Substrate binding assay using RP-HPLC; settings: bound = substrate detected in the protein complex analyzed by RP-HPLC
T2 sequence (Q81IK3 19-306): T1 sequence (Q81IK3 19-306 L142S)
In short: (§1)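 His-tagged protein (2 μM) was bound to Ni-agarose beads in TBS over 2 h at RT. Substrate was added for 10 min at RT: 10 μM metal complex or 20 μM apo-ligand. Pellets were washed twice, then extracted with 20% acetonitrile (Ga complex) or 0.1% TFA for 20 min. C18 RP-HPLC at 220 nm followed, with a 0–25% acetonitrile gradient.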

YxeB-L142-6×His [7] = target: T2, YxeB-L142-6×His; assay: Fluorescence quenching; assay type: binding
YxeB-S142-6×His [8] = target: T1, YxeB-S142-6×His; assay: Fluorescence quenching; assay type: binding
YxeB-S142-6×His [9] = target: T1, YxeB-S142-6×His; assay: Substrate binding assay using RP-HPLC; settings: bound = substrate detected in the protein complex analyzed by RP-HPLC
In short: as §1

[10] = test system: DFO:YxeB-S142-6×His complex; assay: Iron exchange experiment in vitro analysed by RP-HPLC; assay type: biochemical, Bacillus cereus
In short: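 His-tagged YxeB (2 μM), 4 μM DFO and Ni-agarose beads were mixed 2 h at RT in TBS, then given 0.2 μM (final) acetylated ferrioxamine. Pelleted aliquots were washed twice and eluted 20 min in 0.01% TFA. Eluates ran on C18 RP-HPLC (0.1% TFA/acetonitrile, 0–25% over 50 min, 220 nm) to quantify bound ligands.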

[11] = Iron exchange experiment without the YxeB protein; settings: 0.2 μM AcFO, 4 μM DFO, no protein; up to 24 h
In short: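 No protein was present: 4 μM DFO and 0.2 μM acetylated ferrioxamine (final concentrations) were mixed in TBS at RT. Samples taken at 0 and 5 min and at 1, 3 and 24 h went directly onto C18 RP-HPLC (0.1% TFA/acetonitrile, 0–25% over 50 min, 220 nm).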

[12] = test system: DFO:YxeB-S142-6×His complex; assay: Fe-/Ga-/Cr-DFO substrate binding; assay type: biochemical, Bacillus cereus; settings: ICP analysis; for metal exchange rates or displaced substrate rates: 0.2 nmol/mL added, 30 min incubation; for substrates bound to YxeB except DFO: 0.2 nmol/mL metal–substrate added to YxeB:DFO, after 30 min incubation
In short: (§2)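 2 μM His-tagged YxeB variant, 4 μM DFO and Ni-agarose beads were shaken 2 h at RT in TBS (25 mM Tris-HCl, pH 7.4). Then 0.2 μM (final) Fe-, Ga- or Cr-hydroxamate was added at RT. Pellets collected at 0–30 min were digested overnight in 3.5% nitric acid and measured by ICP with 0.1 ppm Eu internal standard. Results are the mean of three experiments, with standard errors.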

[13] = test system: DFO:YxeB-L/S142-6×His complex; assay: ICP exchange or displacement assay, text statements covering both variants; assay type: biochemical, Bacillus cereus; settings: 0.2 μM added; for metal (Ga, Fe, Cr) contained in the YxeB complexes: both YxeB-L142 and -S142 complexes; for amounts of metal transferred after 5 min incubation: both variants; for Ga and Fe transferred to the DFO:YxeB complex: within the 5 min incubation time
In short: as §2

YxeB-L142-6×His [14] = target: T2, YxeB-L142-6×His; settings: calculated previously; cited from earlier work
[15] = test system: DFO:YxeB-L142-6×His complex; assay: Fe-/Ga-/Cr-DFO substrate binding; assay type: biochemical, Bacillus cereus; settings: ICP analysis; for metal exchange rates or displaced substrate rates: 0.2 nmol/mL added, 30 min incubation; for substrates bound to YxeB except DFO: 0.2 nmol/mL metal–substrate added to YxeB:DFO, after 30 min incubation
In short: as §2

[16] = test system: wild-type strains, TC128 and TC129; assay: Cr-DFO and Ga-DFO import, metal in cells measured by ICP; assay type: cell-based, Bacillus cereus; settings: 2 μM metal complex added in the culture
In short: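 B. cereus cultures at OD600 0.8–1.3 received 2 μM metal–siderophore complex. Incubation was 120 min for Cr and 80 min for Ga, by which point OD600 was 1.6–2.1. Cell-associated Cr or Ga was then quantified by ICP. Values are the average of two independent experiments, with standard errors.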

[17] = read-out: Kd (nM) by FQ assay, calculated using fluorescence quenching data previously described
[18] = read-out: Kd (nM) by FQ assay, calculated by Hyperquad, SD in parentheses

Compound: C=CC1=C(C)c2cc3[n-]c(cc4[n-]c(cc5nc(cc1n2)C(C)=C5C=C)c(C)c4CCC(=O)O)c(CCC(=O)O)c3C.O.[Fe+2] [hematin]
- metal exchange rate (FO formed) ([1]; RP-HPLC, 40 min): ≤ 1%
- FO bound to YxeB (iron transferred to DFO) ([1]; RP-HPLC): 0.003 nmol/mL sample

Compound: CC(=O)N(O)CCCCCNC(=O)CCC(=O)N(O)CCCCCNC(=O)CCC(=O)N(O)CCCCCN [DFO, desferrioxamine B]
- Kd (YxeB-S142-6×His [2]): 35.9 nM
- pFe^III [3]: 26.6
- growth of TC137 compared to wild-type strains TC129 and TC128 (TC137 strain [4]): delayed
- growth around a disc containing the siderophore (TC137 strain [5]): did not grow

Compound: CC(=O)N(O)CCC[C@@H]1NC(=O)CNC(=O)CNC(=O)CNC(=O)[C@H](CCCN(O)C(C)=O)NC(=O)[C@H](CCCN(O)C(C)=O)NC1=O.[Fe+3] [Fch, ferrichrome] (cyclo(GGG[Orn(N5-OH,N5-Ac)][Orn(N5-OH,N5-Ac)][Orn(N5-OH,N5-Ac)]))
- binding assay (HPLC) (YxeB-L142-6×His [6]): bound ^d
- pFe^III [3]: 25.2
- Fch bound to YxeB (displacement) ([1]; RP-HPLC, 0.2 nmol/mL Fch added, 40 min): 0.037 nmol/mL sample
- metal exchange rate (FO formed) ([1]; RP-HPLC, 40 min): 0%
- FO bound to YxeB (iron transferred to DFO) ([1]; RP-HPLC): 0 nmol/mL sample
- amount of Fch bound to the protein ([1]; displacement mechanism, 0.2 μM Fch, 40 min): 0.037 µM
- Kd (YxeB-L142-6×His [7]; [17]): 43 nM
- Kd (YxeB-S142-6×His [8]; [17]): 29.3 nM
- binding assay (HPLC) (YxeB-S142-6×His [9]): bound ^d

Compound: CC(=O)N(O)CCC[C@@H]1NC(=O)CNC(=O)CNC(=O)CNC(=O)[C@H](CCCN(O)C(C)=O)NC(=O)[C@H](CCCN(O)C(C)=O)NC1=O [DFch, desferrichrome] (cyclo(GGG[Orn(N5-OH,N5-Ac)][Orn(N5-OH,N5-Ac)][Orn(N5-OH,N5-Ac)]))
- binding assay (HPLC) (YxeB-L142-6×His [6]): bound ^d
- growth of TC137 compared to wild-type strains TC129 and TC128 (TC137 strain [4]): delayed
- Kd (YxeB-L142-6×His [7]): 104 nM
- Kd (YxeB-S142-6×His [8]): 23 nM
- binding assay (HPLC) (YxeB-S142-6×His [9]): bound ^d
- growth around a disc containing the siderophore (TC137 strain [5]): did not grow

Compound: CC(=O)NCCCCCN(O)C(=O)CCC(=O)NCCCCCN(O)C(=O)CCC(=O)NCCCCCN(O)C(C)=O [AcDFO]
- binding assay (HPLC) (YxeB-L142-6×His [6]): bound ^d
- Kd (YxeB-S142-6×His [8]): 30.7 nM
- binding assay (HPLC) (YxeB-S142-6×His [9]): bound ^d

Compound: CC(=O)NCCCCCN(O)C(=O)CCC(=O)NCCCCCN(O)C(=O)CCC(=O)NCCCCCN(O)C(C)=O.[Fe+3] [AcFO]
- binding assay (HPLC) (YxeB-L142-6×His [6]): bound ^d
- AcDFO bound to YxeB ([10]; 0.2 nmol/mL AcFO added): 0.089 nmol/mL sample
- metal exchange rate (FO formed) ([10]; 0.2 nmol/mL AcFO added): 72%
- FO bound to YxeB (iron transferred to DFO) ([10]; 0.2 nmol/mL AcFO added, 10 min incubation): 0.144 nmol/mL sample
- rate of iron-released substrate remaining bound to YxeB ([10]; AcDFO after AcFO addition): 45%
- iron exchange between AcFO and DFO without YxeB [11]: did not occur
- exchange amount (FO formed) after 8 min incubation ([1]; 0.2 μM AcFO added, 8 min): approximately 0.2 μM
- incubation time after which iron exchange with YxeB was complete ([1]; 0.2 μM AcFO, 4 μM DFO, 2 μM YxeB-L142-6×His): 2 min
- AcDFO bound to YxeB ([1]; RP-HPLC, 0.2 nmol/mL AcFO added, 40 min): 0.110 nmol/mL sample
- metal exchange rate (FO formed) ([1]; RP-HPLC, 40 min): 77%
- FO bound to YxeB (iron transferred to DFO) ([1]; RP-HPLC): 0.153 nmol/mL sample
- rate of iron-released substrate remaining bound to YxeB ([1]; RP-HPLC, AcDFO after AcFO addition): 55%
- Kd (YxeB-L142-6×His [7]; [18]): 25.4 nM
- Kd (YxeB-S142-6×His [8]; [18]): 31.6 nM
- binding assay (HPLC) (YxeB-S142-6×His [9]): bound ^d

Compound: CC(=O)N([O-])CCCCCNC(=O)CCC(=O)N([O-])CCCCCNC(=O)CCC(=O)N([O-])CCCCCN.[Fe+3] [FO, ferrioxamine B]
- Kd (YxeB-S142-6×His [2]): 29.1 nM
- metal exchange rates or displaced substrate rates [12]: 83%
- substrates bound to YxeB except DFO [12]: 0.166 nmol/mL sample
- metal (Ga, Fe, Cr) contained in the YxeB complexes [13]: > 0.15 nmol/mL reaction solution
- amounts of metal transferred after 5 min incubation [13]: 0.14–0.18 nmol/mL reaction solution
- Ga and Fe transferred to the DFO:YxeB complex [13]: > 70%
- Kd (YxeB-L142-6×His [14]): 38.8 nM
- metal exchange rates or displaced substrate rates [15]: 86%
- substrates bound to YxeB except DFO [15]: 0.172 nmol/mL sample

Compound: O=C([O-])CN(CCN(CC(=O)[O-])CC(=O)[O-])CC(=O)[O-].[Fe+3] [Fe-EDTA]
- pFe^III [3]: 23.4
- metal exchange rate (FO formed) ([1]; RP-HPLC, 40 min): ≤ 1%
- FO bound to YxeB (iron transferred to DFO) ([1]; RP-HPLC): 0.003 nmol/mL sample

Compound: ferric citrate [Fe-Cit]
- metal exchange rate (FO formed) ([1]; RP-HPLC, 40 min): 45%
- FO bound to YxeB (iron transferred to DFO) ([1]; RP-HPLC): 0.089 nmol/mL sample

Compound: CC(=O)N(O)CCCCCNC(=O)CCC(=O)N(O)CCCCCNC(=O)CCC(=O)N(O)CCCCCN.[Ga+3] [Ga-DFO]
- metal exchange rates or displaced substrate rates [12]: 83%
- substrates bound to YxeB except DFO [12]: 0.165 nmol/mL sample
- binding assay (HPLC) (YxeB-L142-6×His [6]): bound ^d
- metal (Ga, Fe, Cr) contained in the YxeB complexes [13]: > 0.15 nmol/mL reaction solution
- amounts of metal transferred after 5 min incubation [13]: 0.14–0.18 nmol/mL reaction solution
- Ga and Fe transferred to the DFO:YxeB complex [13]: > 70%
- Kd (YxeB-L142-6×His [7]; [18]): 59.2 nM
- Kd (YxeB-S142-6×His [8]; [18]): 44.6 nM
- metal exchange rates or displaced substrate rates [15]: 78%
- substrates bound to YxeB except DFO [15]: 0.155 nmol/mL sample
- binding assay (HPLC) (YxeB-S142-6×His [9]): bound ^d
- Ga or Cr in the cells (import) [16]: contained Ga or Cr in the cells

Compound: O=C(N[C@H]1COC(=O)[C@@H](NC(=O)c2cccc([O-])c2[O-])COC(=O)[C@@H](NC(=O)c2cccc([O-])c2[O-])COC1=O)c1cccc([O-])c1[O-].[Fe+3] [Fe-Ent, Fe-enterobactin]
- pFe^III [3]: 34.3
- metal exchange rate (FO formed) ([1]; RP-HPLC, 40 min): ≤ 5%
